Source: ChEMBL document CHEMBL4840330, “Secoiridoids from Dogwood (Cornus officinalis) Potentiate Progesterone Signaling” (J Nat Prod, 2021)
The source made the active and inactive calls.

Key:
[1] = molecular target: T1, Progesterone receptor (Homo sapiens) (UniProt P06401); assay: Induction of progesterone receptor B in human Ishikawa cells assessed as induction of PRE/Luc transcriptional activity at 10 uM measured after 24 hrs by luciferase reporter gene assay; type: cell-based
T1 sequence (whole entry): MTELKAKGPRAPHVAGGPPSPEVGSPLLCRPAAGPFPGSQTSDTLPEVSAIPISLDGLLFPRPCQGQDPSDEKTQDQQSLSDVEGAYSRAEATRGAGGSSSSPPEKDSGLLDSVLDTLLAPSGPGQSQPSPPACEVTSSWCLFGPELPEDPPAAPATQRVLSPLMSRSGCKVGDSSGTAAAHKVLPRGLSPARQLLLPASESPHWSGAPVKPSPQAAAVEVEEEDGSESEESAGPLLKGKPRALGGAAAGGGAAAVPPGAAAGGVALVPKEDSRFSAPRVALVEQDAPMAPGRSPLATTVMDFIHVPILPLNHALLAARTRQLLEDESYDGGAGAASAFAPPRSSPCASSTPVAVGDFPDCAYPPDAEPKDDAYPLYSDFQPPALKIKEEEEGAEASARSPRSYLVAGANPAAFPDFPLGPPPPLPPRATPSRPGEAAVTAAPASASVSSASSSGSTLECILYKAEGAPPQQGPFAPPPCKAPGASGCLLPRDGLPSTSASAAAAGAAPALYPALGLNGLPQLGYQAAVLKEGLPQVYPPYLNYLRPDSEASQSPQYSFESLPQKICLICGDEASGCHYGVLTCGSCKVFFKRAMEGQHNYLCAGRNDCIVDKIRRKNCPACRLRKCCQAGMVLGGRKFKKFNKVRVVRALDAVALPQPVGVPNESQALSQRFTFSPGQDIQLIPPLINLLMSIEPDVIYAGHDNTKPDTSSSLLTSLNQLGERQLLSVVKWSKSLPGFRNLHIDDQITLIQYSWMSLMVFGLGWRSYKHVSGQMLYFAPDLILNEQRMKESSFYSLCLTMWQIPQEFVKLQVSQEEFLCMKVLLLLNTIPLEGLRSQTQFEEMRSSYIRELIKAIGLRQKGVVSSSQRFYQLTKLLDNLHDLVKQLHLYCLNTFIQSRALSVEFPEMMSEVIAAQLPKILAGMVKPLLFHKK
Procedure, shortened: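 Ishikawa cells stably expressing PR-B; test agent alone at 10 μM; PRE-driven luciferase reporter read-out; n≥3; mean ± SEM.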

[2] = molecular target: T1, Progesterone receptor (Homo sapiens); assay: Potentiation of progesterone receptor B in progesterone-stimulated human Ishikawa cells assessed as induction of PRE/Luc transcriptional activity at 10 uM measured after 24 hrs by luciferase reporter gene assay relative to control
Procedure, shortened: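 Ishikawa cells stably expressing PR-B co-treated with 1 nM progesterone plus test agent at 10 μM; PRE-luciferase reporter activity compared with 1 nM progesterone alone; n≥3; mean ± SEM, significance by p-value thresholds.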

Activity [1]	Activity [2]	Activity ([2]; filed as activator)	SMILES
inactive	–	–	C=C[C@H]1C(O[C@@H]2O[C@H](CO)[C@@H](O)[C@H](O)[C@H]2O)OC=C(C(=O)O)[C@H]1CC(=O)O (stereo partly specified)
inactive	29%	–	COC(=O)C1=CO[C@@H](O[C@@H]2O[C@H](CO)[C@@H](O)[C@H](O)[C@H]2O)[C@@H]2[C@H](C)O[C@H](OC)C[C@H]12
inactive	–	42%	C=C[C@H]1[C@H](O[C@@H]2O[C@H](CO)[C@@H](O)[C@H](O)[C@H]2O)OC=C(C(=O)O)[C@H]1CCOC(=O)c1cc(O)c(O)c(O)c1
inactive	–	43%	C=C[C@H]1[C@H](O[C@@H]2O[C@H](CO)[C@@H](O)[C@H](O)[C@H]2O)OC=C(C(=O)OC)[C@H]1CCOC(=O)c1cc(O)c(O)c(O)c1
inactive	18%	–	COC(=O)C1=CO[C@@H](O[C@@H]2O[C@H](CO)[C@@H](O)[C@H](O)[C@H]2O)[C@@H]2[C@H](C)O[C@@H](OC)C[C@H]12
inactive	–	–	C=C[C@H]1C(O[C@@H]2O[C@H](CO)[C@@H](O)[C@H](O)[C@H]2O)OC=C(C(=O)OC)[C@H]1CC(=O)O (stereo partly specified)

SMILES	Activity [1]	Activity [2]	Activity ([2]; filed as activator)
C=C[C@H]1[C@H](O[C@@H]2O[C@H](CO)[C@@H](O)[C@H](O)[C@H]2O)OC=C2C(=O)OCC[C@H]21	inactive	–	–
